ChEMBL document CHEMBL3259707, “Design and synthesis of human ABCB1 (P-glycoprotein) inhibitors by peptide coupling of diverse chemical scaffolds on carboxyl and amino termini of (S)-valine-derived thiazole amino acid” (J Med Chem, 2014)

Experiments:
[1] = target: T1, ATP-dependent translocase ABCB1 (Homo sapiens, UniProt P08183); assay: Reversal of Pgp-1-mediated multidrug resistance in human SW620 cells assessed as potentiation of paclitaxel cytotoxicity at 1 uM treated for 2 hrs prior to paclitaxel challenge measured after 72 hrs by MTT assay relative to paclitaxel alone-treated control; type: cell-based; details: sw-620, 72 h
Method in brief: (§1)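 MTT reversal assay. Cells seeded 5000–6000/well and attached 24 h; modulator added 2 h before graded paclitaxel; 72 h at 37 °C; MTT 4 h, DMSO solubilisation, A570. Paclitaxel IC50 taken from killing curves. Fold-resistance = paclitaxel IC50 (± modulator) ÷ paclitaxel IC50 in parental SW620 or HEK293. Four independent experiments in triplicate, mean ± SEM. Cells drug-free >2 weeks beforehand.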

[2] = target: T1, ATP-dependent translocase ABCB1; assay: Reversal of Pgp-1-mediated multidrug resistance in human HEK293 cells assessed as potentiation of paclitaxel cytotoxicity at 3 uM treated for 2 hrs prior to paclitaxel challenge measured after 72 hrs by MTT assay relative to paclitaxel alone-treated control; type: cell-based; details: hek293, 72 h; method in brief: as §1
[3] = target: T1, ATP-dependent translocase ABCB1; assay: Reversal of Pgp-1-mediated multidrug resistance in human SW620 cells assessed as potentiation of paclitaxel cytotoxicity at 10 uM treated for 2 hrs prior to paclitaxel challenge measured after 72 hrs by MTT assay relative to paclitaxel alone-treated control; type: cell-based; details: sw-620, 72 h
Method in brief: (§2)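 Cells seeded at 5000–6000/well, attached 24 h at 37 °C, 5% CO2, then preincubated 2 h ± reversal agent before paclitaxel dilutions; after 72 h, MTT (4 mg/mL) 4 h, formazan dissolved in DMSO, absorbance 570 nm. Paclitaxel IC50 from killing curves; fold-resistance = IC50 divided by parental paclitaxel IC50. Four independent experiments in triplicate. HEK lines kept with G418 (2 mg/mL).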

[4] = target: T1, ATP-dependent translocase ABCB1; assay: Reversal of Pgp-1-mediated multidrug resistance in human HEK293 cells assessed as potentiation of paclitaxel cytotoxicity at 1 uM treated for 2 hrs prior to paclitaxel challenge measured after 72 hrs by MTT assay relative to paclitaxel alone-treated control; type: cell-based; details: hek293, 72 h; method in brief: as §1
[5] = target: T1, ATP-dependent translocase ABCB1; assay: Displacement of […] from ABCB1 (unknown origin) expressed in High Five insect cell membrane preincubated for 10 mins by autoradiography
Method in brief: (§3)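 Compound 0–20 μM, 10 min at 37 °C. Then [125I]-IAAP (2200 Ci/mmol; 4–6 nM) added for 5 min under minimal light. UV 365 nm for 10 min, labeling read by autoradiography. Two independent experiments; curve fitted by one-phase decay.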

[6] = target: T1, ATP-dependent translocase ABCB1; assay: Reversal of Pgp-1-mediated multidrug resistance in human HEK293 cells overexpressing human ABCB1 assessed as potentiation of paclitaxel cytotoxicity at 10 uM treated for 2 hrs prior to paclitaxel challenge measured after 72 hrs by MTT assay relative to paclitaxel alone-treated control; type: cell-based; details: hek293, 72 h; method in brief: as §2
[7] = target: T1, ATP-dependent translocase ABCB1; assay: Reversal of Pgp-1-mediated multidrug resistance in human SW620/Ad300 cells overexpressing ABCB1 assessed as potentiation of paclitaxel cytotoxicity at 1 uM treated for 2 hrs prior to paclitaxel challenge measured after 72 hrs by MTT assay relative to paclitaxel alone-treated control; type: cell-based; details: sw-620, 72 h; method in brief: as §1
[8] = target: T1, ATP-dependent translocase ABCB1; assay: Inhibition of human wild type P-gp expressed in BacMam virus infected human HeLa cells assessed as calcein-AM accumulation after 10 mins by flow cytometry; type: cell-based
Method in brief: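 HeLa cells transduced with BacMam WT-P-gp (10–15 particles/cell); 10 mM butyric acid added after 3–4 h, grown overnight at 37 °C. Trypsinized cells exposed to compound, then 0.5 μM calcein-AM for 10 min at 37 °C in the dark. […] Two independent experiments in triplicate, ± SD.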

[9] = target: T1, ATP-dependent translocase ABCB1; assay: Stimulation of ATPase activity of ABCB1 (unknown origin) expressed in High Five insect cell membrane assessed as ATP hydrolysis at 0.5 to 2.5 uM relative to control
[10] = target: T1, ATP-dependent translocase ABCB1; assay: Stimulation of ATPase activity of ABCB1 (unknown origin) expressed in High Five insect cell membrane assessed as ATP hydrolysis
Method in brief: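 Vanadate-sensitive ATPase of P-gp in crude High Five membranes (10 μg protein/100 μL). Compound 0–10 μM, with and without 0.3 mM sodium orthovanadate, in ATPase assay buffer. […] Three independent experiments in duplicate, mean ± SEM.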

[11] = Cytotoxicity against human SW620 cells assessed as cell survival at 10 uM by MTT assay; type: cell-based, SW-620; details: read-out: Activity
Method in brief: (§4)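 Cells seeded at 5000–6000 per well in triplicate, attached 24 h at 37 °C, 5% CO2, then exposed to compound for 72 h. MTT (4 mg/mL) added for 4 h, formazan dissolved in DMSO, absorbance read at 570 nm. Four independent experiments. HEK/ABCB1 and HEK293 kept in DMEM with G418 (2 mg/mL). All lines drug-free for over 2 weeks beforehand.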

[12] = target: T1, ATP-dependent translocase ABCB1; assay: Reversal of Pgp-1-mediated multidrug resistance in human HEK293 cells overexpressing human ABCB1 assessed as potentiation of paclitaxel cytotoxicity at 1 uM treated for 2 hrs prior to paclitaxel challenge measured after 72 hrs by MTT assay relative to paclitaxel alone-treated control; type: cell-based; details: hek293, 72 h; method in brief: as §1
[13] = Cytotoxicity against human HEK293 cells overexpressing human ABCB1 assessed as cell survival at 10 uM by MTT assay; type: ADME, cell-based; details: HEK293 cells that overexpress human ABCB1, read-out: Activity; method in brief: as §4
[14] = target: T1, ATP-dependent translocase ABCB1; assay: Reversal of Pgp-1-mediated multidrug resistance in human SW620/Ad300 cells overexpressing ABCB1 assessed as potentiation of paclitaxel cytotoxicity at 10 uM treated for 2 hrs prior to paclitaxel challenge measured after 72 hrs by MTT assay relative to paclitaxel alone-treated control; type: cell-based; details: sw-620, 72 h; method in brief: as §2
[15] = Retention time of the compound by HPLC analysis; type: physicochemical
Method in brief: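 Reverse-phase C18 HPLC, isocratic acetonitrile/water 60:40, 1.0 mL/min, UV 254 nm; purity from major-peak area.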

[16] = Cytotoxicity against human SW620/Ad300 cells overexpressing ABCB1 assessed as cell survival at 10 uM by MTT assay; type: ADME, cell-based, SW-620; details: SW620/Ad300 cells that overexpress ABCB1, read-out: Activity; method in brief: as §4
[17] = Retardation factor of the compound using EtOAc-n-hexane at ratio of 3:2 by thin layer chromatography; type: physicochemical
[18] = target: T1, ATP-dependent translocase ABCB1; assay: Stimulation of ATPase activity of ABCB1 (unknown origin) expressed in High Five insect cell membrane assessed as ATP hydrolysis at >2.5 uM relative to control
[19] = target: T1, ATP-dependent translocase ABCB1; assay: Reversal of Pgp-1-mediated multidrug resistance in human HEK293 cells assessed as potentiation of paclitaxel cytotoxicity at 10 uM treated for 2 hrs prior to paclitaxel challenge measured after 72 hrs by MTT assay relative to paclitaxel alone-treated control; type: cell-based; details: hek293, 72 h; method in brief: as §2
[20] = target: T1, ATP-dependent translocase ABCB1; assay: Displacement of […] from ABCB1 (unknown origin) expressed in High Five insect cell membrane at >5 uM preincubated for 10 mins by autoradiography; method in brief: as §3
[21] = target: T1, ATP-dependent translocase ABCB1; assay: Reversal of Pgp-1-mediated multidrug resistance in human SW620 cells assessed as potentiation of paclitaxel cytotoxicity at 3 uM treated for 2 hrs prior to paclitaxel challenge measured after 72 hrs by MTT assay relative to paclitaxel alone-treated control; type: cell-based; details: sw-620, 72 h; method in brief: as §1
[22] = target: T1, ATP-dependent translocase ABCB1; assay: Reversal of Pgp-1-mediated multidrug resistance in human HEK293 cells overexpressing human ABCB1 assessed as potentiation of paclitaxel cytotoxicity at 3 uM treated for 2 hrs prior to paclitaxel challenge measured after 72 hrs by MTT assay relative to paclitaxel alone-treated control; type: cell-based; details: hek293, 72 h; method in brief: as §1
[23] = Cytotoxicity against human HEK293 cells assessed as cell survival at 10 uM by MTT assay; type: cell-based; details: read-out: Activity; method in brief: as §4
[24] = target: T1, ATP-dependent translocase ABCB1; assay: Reversal of Pgp-1-mediated multidrug resistance in human SW620/Ad300 cells overexpressing ABCB1 assessed as potentiation of paclitaxel cytotoxicity at 3 uM treated for 2 hrs prior to paclitaxel challenge measured after 72 hrs by MTT assay relative to paclitaxel alone-treated control; type: cell-based; details: sw-620, 72 h; method in brief: as §1

T1 sequence (P08183 whole entry): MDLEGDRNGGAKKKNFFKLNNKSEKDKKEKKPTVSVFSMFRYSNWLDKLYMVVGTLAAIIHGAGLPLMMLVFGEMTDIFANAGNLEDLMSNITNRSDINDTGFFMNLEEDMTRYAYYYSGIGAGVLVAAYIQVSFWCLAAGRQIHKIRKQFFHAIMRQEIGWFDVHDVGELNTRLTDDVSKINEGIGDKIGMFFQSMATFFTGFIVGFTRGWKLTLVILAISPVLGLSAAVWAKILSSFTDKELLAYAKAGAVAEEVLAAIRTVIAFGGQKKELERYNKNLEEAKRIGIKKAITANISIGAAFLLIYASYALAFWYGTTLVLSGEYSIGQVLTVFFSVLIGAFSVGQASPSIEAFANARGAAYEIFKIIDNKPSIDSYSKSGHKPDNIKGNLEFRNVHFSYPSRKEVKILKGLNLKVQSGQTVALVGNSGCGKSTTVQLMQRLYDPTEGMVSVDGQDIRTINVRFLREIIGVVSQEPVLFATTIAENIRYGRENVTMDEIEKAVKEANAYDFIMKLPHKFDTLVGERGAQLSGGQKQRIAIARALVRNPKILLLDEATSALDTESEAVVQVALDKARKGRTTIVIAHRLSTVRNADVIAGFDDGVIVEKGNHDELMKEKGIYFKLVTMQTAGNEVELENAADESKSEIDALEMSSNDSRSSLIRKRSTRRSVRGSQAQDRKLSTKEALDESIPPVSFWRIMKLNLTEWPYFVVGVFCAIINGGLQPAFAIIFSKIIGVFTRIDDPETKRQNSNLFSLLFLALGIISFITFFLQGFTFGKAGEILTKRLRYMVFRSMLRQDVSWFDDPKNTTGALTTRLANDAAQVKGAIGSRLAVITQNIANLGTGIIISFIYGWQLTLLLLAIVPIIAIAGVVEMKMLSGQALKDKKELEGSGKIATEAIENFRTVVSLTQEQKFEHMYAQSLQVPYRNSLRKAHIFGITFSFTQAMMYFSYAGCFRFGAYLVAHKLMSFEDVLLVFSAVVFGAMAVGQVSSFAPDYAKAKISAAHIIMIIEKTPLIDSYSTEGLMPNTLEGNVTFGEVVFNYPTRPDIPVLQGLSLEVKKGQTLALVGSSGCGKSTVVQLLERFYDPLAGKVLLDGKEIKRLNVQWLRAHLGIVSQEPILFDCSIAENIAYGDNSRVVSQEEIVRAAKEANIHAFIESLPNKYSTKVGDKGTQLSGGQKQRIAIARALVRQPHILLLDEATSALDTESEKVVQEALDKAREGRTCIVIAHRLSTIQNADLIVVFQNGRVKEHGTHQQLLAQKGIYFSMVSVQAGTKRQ

COc1cc(C(=O)N[C@H](c2nc(C(=O)Nc3ccccc3C(=O)c3ccccc3)cs2)C(C)C)cc(OC)c1OC
Ratio [1]: 1.2
Ratio [2]: 1
Ratio [3]: 1
Ratio [4]: 1
inhibition (INH) [5]: Dose-dependent effect
Ratio [6]: 2
Ratio [7]: 31
IC50 [8]: 1 µM
inhibition (INH) ([8]; human, hela, 10 min): Dose-dependent effect
Ratio [9]: 2
EC50 [10]: 0.027 µM
Activity ([10]; human): Dose-dependent effect
viability at 10 µM [11]: > 85%
Ratio [12]: 12.9
viability at 10 µM [13]: > 85%
Ratio [14]: 1.8
Retention_time [15]: 9.4 min
viability at 10 µM [16]: > 85%
Rf [17]: 0.45
Ratio [18]: 1.8
Ratio [19]: 1
IC50 [20]: 0.72 µM
inhibition (INH) ([20]; human): 90%
Ratio [21]: 1
Ratio [22]: 3.1
viability at 10 µM [23]: > 85%
Ratio [24]: 8.5
